High-throughput results: PubChem BioAssay, SRMLSC
PTEN del growth: growth suppression of PTEN-null HCT116, primary screen, cell-based, CellTiter-Glo. HCT116 PTEN-null viability, 60 h; stronger effect = lower value. viability, % at 10 µM. 140,000 tested, 1.2% active;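 active means viability at or below a set limit, 4 SD under the median of all tested compounds, cut at about 3.7% in these data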;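 further: PTEN knockout HCT116 line with beta catenin targeted HCT116 as companion control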
H69AR inhibit: proliferation blockers of H69AR lung cancer cells, primary screen, cell-based, human, 86K library; H69AR lung tumor viability, ATP luminescence, 72 h; stronger effect = lower value; viability, % at 10 µM; 85,000 tested, 6% active;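 active means viability at or below 40%; inactive means viability above 40%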;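 further: multidrug resistant small cell line overexpressing MRP-1 efflux transporter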
Lung fibro prol: antiproliferative effect on LL 47 fibroblasts – human, LL 47 cells, CellTiter-Glo luminescence, primary screen; LL 47 human lung fibroblast viability, ATP luminescence; stronger effect = lower value; AID 719, 2007; 85,000 tested, 1.1% active; viability, % at 10 µM;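 active means viability at or below 50% in the single dose screen; inactive means viability above 50%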;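 further: compound exposure lasted 72 h before the ATP readout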
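material = human LL 47 lung fibroblast cells | dosing = compounds added from tenfold dosing solution, 0.1% DMSO final | timing = overnight cell rest, 72 h compound treatment at 37 °C | measured by = CellTiter-Glo luminescence measuring cellular ATP | evaluation = % viability versus median cells-only luminescence | control set = cell-only wells, no compound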
HUVEC inhibit: inhibitors of HUVEC proliferation, primary screen, cell-based, 384-well; CellTiter-Glo luminescence, 72 h; stronger effect = lower value; viability, % at 10 µM (by protocol); 86,000 tested, 1.1% active; AID 648, 2007;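 active means viability at or below 30%; inactive means viability above 30%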
HCT116 bCat-KO: primary screen for growth suppressors in beta-catenin knockout HCT116 cells (colon tumor, human); viability, % at 10 µM; 140,000 tested, 1.5% active; HCT116 beta-catenin knockout viability, CellTiter-Glo, 60 h; stronger effect = lower value;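 active means viability at or under a set limit, the compound median less 4 SD, cut at about 6% in these data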
Each line names hits and unclear results; the compound was inactive in the other large screens. This is one part of a sample in which hits are shown more often than they occur.

O=C1C(=C2CCCCC2)SC(=S)N1Cc1ccco1	H69AR inhibit 11
O=C(Oc1ccc(Cl)c2cccnc12)c1ccco1	H69AR inhibit 1.3, Lung fibro prol 4.2, HCT116 bCat-KO 5.3
CCN1C(=O)/C(=C\c2cn(CCC#N)nc2-c2ccc(F)cc2)SC1=S	none (no result: H69AR inhibit, Lung fibro prol, HUVEC inhibit)
CCN1C(=O)/C(=C2/Sc3ccc(OC)cc3N2C)SC1=Nc1ccc(C(C)=O)cc1	none (no result: PTEN del growth, HCT116 bCat-KO)
CSC(=NC#N)N1CCN(c2ccc(Cl)cc2)CC1	none (no result: H69AR inhibit, Lung fibro prol, HUVEC inhibit)
OCCN1CCN(CCCN2c3ccccc3Sc3ccc(C(F)(F)F)cc32)CC1	PTEN del growth 1.5, H69AR inhibit 0.8, Lung fibro prol 47, HUVEC inhibit 2.9, HCT116 bCat-KO 1.7
CCOC(=O)/C(N=Nc1c(Br)cc(Br)cc1Br)=C(\C)O	none (no result: H69AR inhibit, Lung fibro prol, HUVEC inhibit)
CCN(CC)S(=O)(=O)c1ccc(-c2nnc(SCc3nnc(-c4ccc(C)cc4)o3)n2CC)cc1	none
Cn1cc(C(=O)NC2CCCCCC2)c(=O)c2cc(S(=O)(=O)N3CCCC3)ccc21	none (no result: Lung fibro prol)
CCOc1ccc2nc(NCCCO)[nH]c2c1	none
COc1ccc(/C=N/n2c(SC)nnc2-c2ccccc2)c(OC)c1OC	H69AR inhibit 30.2
O=C(Nc1cccc(C(F)(F)F)c1)N1CCN(C(=O)Nc2cccc(C(F)(F)F)c2)CC1	none (no result: H69AR inhibit, Lung fibro prol, HUVEC inhibit)
Cc1ccccc1-c1nnc(Cc2ccccc2)o1	none (no result: H69AR inhibit, Lung fibro prol, HUVEC inhibit)
COc1ccc(-c2nc(=S)c3c([nH]2)Oc2ccc(C)cc2C3)cc1O	none (no result: H69AR inhibit, Lung fibro prol, HUVEC inhibit)
CNCc1ccccc1Sc1ccc(OC)c(OC)c1	none (no result: H69AR inhibit, Lung fibro prol, HUVEC inhibit)
CCNC(=S)N(CCc1c(C)[nH]c2ccccc12)Cc1cc(OC)c(OC)c(OC)c1	none (no result: H69AR inhibit, Lung fibro prol, HUVEC inhibit)
Cc1c(Cl)cccc1-c1ccc(/C=N/n2cnnc2)o1	HUVEC inhibit 27
CCC(=O)N1CCN(c2ccccc2NC(=O)COc2cc(C)ccc2C(C)C)CC1	H69AR inhibit 35.6
Cc1cc(C)n(-c2nc(NCCO)c3c4c(sc3n2)CCCC4)n1	H69AR inhibit 11
CCC(NC(=O)Nc1nnc(C(F)(F)F)s1)(C(F)(F)F)C(F)(F)F	PTEN del growth 2.5, H69AR inhibit 6.0, Lung fibro prol 29, HUVEC inhibit 23, HCT116 bCat-KO 2.1
COc1ccccc1CN=Cc1[nH]c2ccc(Br)c(Cl)c2c1O	H69AR inhibit 25
COc1cc(C(=O)OCC(=O)c2cc(C)n(C)c2C)cc(OC)c1OC	H69AR inhibit 24.1
Cc1ccc(-c2c(C#N)c(N)nc3c2CCCCC3)cc1	none
CCOC(=O)C(C(=O)OCC)c1cc(Br)c2noc3c2c1C(=O)c1ccccc1-3	PTEN del growth 1.1, HCT116 bCat-KO 1.3 (no result: H69AR inhibit, Lung fibro prol, HUVEC inhibit)
CC(C)COC(=O)c1ccc2c(c1O)C(=O)c1ccccc1C2=O	HUVEC inhibit 10.2
O=C(CCN1CCc2ccccc2C1)c1ccc2c(c1)OCCO2	H69AR inhibit 0.7
CCCc1cc(C(=O)N2CCN(c3ccccc3C)CC2)cs1	none
C=CCN1C(c2ccc(OCC)cc2)=CS/C1=C(\C#N)c1nnc2n1CCCCC2	H69AR inhibit 33.5
CC1(C)Cc2ccccc2C(NNC(=O)c2ccccn2)=N1	H69AR inhibit 30, Lung fibro prol 46
CC1(C)Cc2c(sc3[nH]c(=S)n(Cc4ccco4)c(=O)c23)CO1	H69AR inhibit 30
O=C(Cn1ncc2c(=O)oc3ccccc3c21)Nc1nc2ccccc2s1	none
O=C(CCCCCNC(=O)c1ccccc1)N/N=C/c1ccc(O)cc1O	none (no result: H69AR inhibit, Lung fibro prol, HUVEC inhibit)
CCN1CCN(C(=O)C2CCN(Cc3nc(-c4ccc(Cl)cc4)oc3C)CC2)CC1	none (no result: PTEN del growth, HCT116 bCat-KO)
C/C(=N\Nc1cc(Cl)nc(C)n1)c1ccc(Cl)c(Cl)c1	none (no result: H69AR inhibit, Lung fibro prol, HUVEC inhibit)
Cc1ccc(NC(=O)c2cc(-c3cccs3)on2)cc1	none
COc1cccc(/C=N/NC(=O)c2ccccc2N(Cc2ccccc2)S(=O)(=O)c2ccccc2)c1OC	none (no result: H69AR inhibit, Lung fibro prol, HUVEC inhibit)
O=c1[nH]c(N2CCN(c3ccccc3)CC2)nc2c1CCCC2	H69AR inhibit 21
Oc1c(C(Nc2ccccn2)c2cccnc2)cc(Cl)c2cccnc12 (configuration not stated)	HCT116 bCat-KO 3.6 (no result: H69AR inhibit, Lung fibro prol, HUVEC inhibit)
CC/C(O)=C(/C#N)c1nnc2n1CCCCC2	none
CCOC(=O)C1CCCN(Cc2sccc2C)C1 (configuration not stated)	none
CC(C)c1ccc(CN2CC(C(=O)O)CC2=O)cc1 (configuration not stated)	none
O=C(N/N=C\c1ccccc1)c1sccc1-n1cccc1	none (no result: H69AR inhibit, Lung fibro prol, HUVEC inhibit)
CCc1ccc(-c2nc(CN3CCC(C(=O)N4CCN(c5ccccn5)CC4)CC3)c(C)o2)cc1	PTEN del growth 1.1, H69AR inhibit 39, HCT116 bCat-KO 1.9
O=C(C(Cl)Cl)N1c2ccccc2OCC1c1ccccc1 (configuration not stated)	none (no result: H69AR inhibit, Lung fibro prol, HUVEC inhibit)
Clc1ccc2nnnc(-c3ccccc3)c2c1	PTEN del growth 3.1, HCT116 bCat-KO 3.7 (no result: H69AR inhibit, Lung fibro prol, HUVEC inhibit)
CC1=C(C(=O)OC2CCCCCCC2)C(c2cc3c(cc2Br)OCO3)CC(=O)N1 (configuration not stated)	H69AR inhibit 5.8, HUVEC inhibit 5.0
CC1Nc2nc(NC(=O)C(C)(C)C)[nH]c(=O)c2N(C)C1C (configuration not stated)	none (no result: H69AR inhibit, Lung fibro prol, HUVEC inhibit)
Cn1c(NC(=O)Cc2ccc(F)cc2)cc(=O)n(C)c1=O	none
COc1ccc(C2C=C(c3ccccc3)Nc3ncnn32)cc1 (configuration not stated)	none
O=C1CCCCCN1Sc1ccccc1	H69AR inhibit 3.0
CCC1(C)C(Nc2c(C)cccc2C)=NC(=S)N1c1ccc(NC(C)=O)cc1 (configuration not stated)	none (no result: H69AR inhibit, Lung fibro prol, HUVEC inhibit)
O=C(Oc1cccc2cccnc12)c1ccco1	PTEN del growth 1.8, H69AR inhibit 1.5, Lung fibro prol 5.2, HCT116 bCat-KO 3.0
Cc1[nH]n(-c2c(Cl)cc(Cl)cc2Cl)c(=O)c1C=Nc1ccc(S(=O)(=O)N2CCOCC2)cc1	none (no result: H69AR inhibit, Lung fibro prol, HUVEC inhibit)
COc1ccc(/C=N/N2CCN(c3ccccc3OC)CC2)cc1OC	none (no result: H69AR inhibit, Lung fibro prol, HUVEC inhibit)
O=C(Nc1ccccc1C(F)(F)F)N1CCN(C(c2ccccc2)c2ccccc2)CC1	H69AR inhibit 31
CCc1cc2c(=O)n(CC)c(SC(C)C(=O)Nc3c(C)n(C)n(-c4ccccc4)c3=O)nc2s1 (configuration not stated)	none
CCN(CC)S(=O)(=O)c1ccc(OC)c(NC(=O)CSc2cc(C)ccc2C)c1	none (no result: H69AR inhibit, Lung fibro prol, HUVEC inhibit)
CCNC(=S)N/N=C/c1cn(Cc2ccc(F)cc2)c2ccccc12	none (no result: H69AR inhibit, Lung fibro prol, HUVEC inhibit)
CCc1cccc(C)c1NC(=S)NCCc1c(C)[nH]c2ccc(C)cc12	HCT116 bCat-KO 3.5 (no result: H69AR inhibit, Lung fibro prol, HUVEC inhibit)
O=C(CCC1CCCC1)c1c(O)c2ccccc2oc1=O	HUVEC inhibit 1.8
Oc1c(CN2CCOCC2)cc(COCc2ccccc2)c2cccnc12	PTEN del growth 2.8, HCT116 bCat-KO 3.7 (no result: H69AR inhibit, Lung fibro prol, HUVEC inhibit)
CCn1cc(C(=O)NCc2ccccc2)c(=O)c2cc(F)c(N3CCN(C(=O)c4ccco4)CC3)cc21	H69AR inhibit 11.9
